Test results: ChEMBL document CHEMBL4359875, “Development of novel theranostic agents for in vivo amyloid imaging and protective effects on human neuroblastoma cells” (Eur J Med Chem, 2019)
Calls of active or inactive are those of the source. The rule behind the calls is not given here.

What was measured:
[1] = Photostability of compound; format: physicochemical
[2] = target: T1, Amyloid-beta precursor protein (Homo sapiens, UniProt P05067); experiment: Binding affinity to amyloid beta 1 to 42 (unknown origin) in PBS buffer at pH 7.4 assessed as binding constant by fluorescence based assay
Procedure, shortened: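 Synthetic Aβ1-42 aggregates in PBS. Kd from a saturation binding assay read by fluorescence. Triplicate, mean ± SD.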

[3] = Stability in mouse plasma assessed as remaining compound at 50 uM incubated for 30 to 60 mins by HPLC analysis; format: ADME, cell-free; details: read-out: Stability
Procedure, shortened: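 Compound in ethanol (50 μM) added to plasma (1:9 by volume), with PBS as the standard. Incubated at 37 °C for 30 or 60 min. Mixture treated twice with acetonitrile and centrifuged. Supernatant analysed by HPLC on C18 with CH3CN/H2O 85:15 at 1 mL/min, 30 °C.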

[4] = target: T1, Amyloid-beta precursor protein; experiment: Binding affinity to amyloid beta 1 to 42 (unknown origin) in PBS buffer at pH 7.4 assessed as increase in blue shift in maximum absorption at 0.2 uM by fluorescence based assay
Procedure, shortened: (§1)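 Fluorescence titration in PBS pH 7.4: probe 0.2 μM with stepwise addition of synthetic Aβ1-42 aggregates (0 to 10.0 μM). Emission maxima compared with probe alone in PBS.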

SH-SY5Y = experiment: Dark toxicity against human SH-SY5Y cells assessed as reduction in cell viability at 50 uM incubated for 24 hrs by MTT assay; format: cell-based
Procedure, shortened: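 SH-SY5Y seeded at 5000 cells/well and incubated overnight. Compound added at a range of concentrations for 24 h, run with or without light exposure. MTT (5 mg/mL) added for 4 h, then absorbance read at 570 nm.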

[5] = target: T1, Amyloid-beta precursor protein; experiment: Inhibition of amyloid beta 1 to 42 (unknown origin)-induced ROS production in human SH-SY5Y cells at 1 and 5 uM incubated for 24 hrs by DCFH-DA staining based fluorescence assay; format: cell-based
Procedure, shortened: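 SH-SY5Y at 5000 cells/well, incubated overnight. Medium then replaced with Aβ1-42 (2 μM final) alone or with compound (1 and 5 μM) for 24 h at 37 °C, 5% CO2. DCFH-DA 10 μM added for 30 min at 37 °C, cells washed twice. Fluorescence read at ex/em 488/525 nm. Mean ± SD, Student's t test.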

[6] = target: T1, Amyloid-beta precursor protein; experiment: Inhibition of amyloid beta 1 to 42 (unknown origin)-induced cytotoxicity in human SH-SY5Y cells at 1 to 5 uM incubated for 24 hrs by MTT assay; format: cell-based
Procedure, shortened: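 SH-SY5Y at 5000 cells/well, incubated overnight. Treated for 24 h with 5 μM Aβ1-42 monomer plus compound (1 or 5 μM). MTT (5 mg/mL) added for 4 h, absorbance read at 570 nm.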

[7] = Metal chelating activity assessed as compound-Cu2+ complex formation at 20 uM by UV-visible spectroscopy
Procedure, shortened: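 UV/Vis titration: compound 20 μM in water with CuSO4 added from 0 to 1000 μM. Spectrum recorded after each addition. Triplicate.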

[8] = target: Amyloid-beta precursor protein (Mus musculus) (UniProt P12023); experiment: Binding affinity to amyloid beta 1 to 42 in C57BL/6 mouse brain hippocampus assessed as plague formation at 1 uM incubated for 5 mins by fluorescence microscopy
Procedure, shortened: (§2)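 Frozen brain sections from male APP/PS1 double transgenic mice and age-matched male C57BL/6 wild-type mice, both 10 months old. Sections were washed in PBS to remove OCT, then stained with 1 μM probe or ThT in 10% ethanol for 5 min at room temperature. They were washed twice with ethanol and PBS (0.1 M, pH 7.4) for 10 min. Cortex and hippocampus were imaged by fluorescence microscopy with GFP and Cy5 filter sets.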

[9] = target: Amyloid-beta precursor protein (Mus musculus) (UniProt P12023); experiment: Binding affinity to amyloid beta 1 to 42 in C57BL/6 mouse brain cortex assessed as plague formation at 1 uM incubated for 5 mins by fluorescence microscopy; procedure, shortened: as §2
Mus musculus [10] = experiment: In vivo binding affinity to amyloid beta 1 to 42 in APP/PS1 double transgenic C57BL/6 mouse brain assessed as amyloid-beta plaque-compound complex formation at 4 mg/kg, iv measured for 5 to 60 mins by NIR imaging analysis; format: functional, organism-based
Procedure, shortened: (§3)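 Male APP/PS1 double-transgenic and age-matched wild-type C57BL/6 mice, 12 months old, shaved. Compound 4 mg/kg in 50 μl of 20% DMSO/80% propylene glycol given via tail vein. Mice kept under 2.5% isoflurane in oxygen. Head NIR fluorescence imaged before and at time points from 5 to 60 min after dosing.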

[11] = target: Amyloid-beta precursor protein (Mus musculus) (UniProt P12023); experiment: Binding affinity to amyloid beta 1 to 42 in double transgenic C57BL/6 APPswe/PSEN1 mouse assessed as plaque formation in hippocampus region at 1 uM incubated for 5 mins by fluorescence microscopy; procedure, shortened: as §2
[12] = target: Amyloid-beta precursor protein (Mus musculus) (UniProt P12023); experiment: Binding affinity to amyloid beta 1 to 42 in double transgenic C57BL/6 APPswe/PSEN1 mouse assessed as plaque formation in cortex region at 1 uM incubated for 5 mins by fluorescence microscopy; procedure, shortened: as §2
Mus musculus [13] = experiment: In vivo binding affinity to amyloid beta 1 to 42 in C57BL/6 mouse brain assessed as amyloid-beta plaque-compound complex formation at 4 mg/kg, iv measured for 5 to 60 mins by NIR imaging analysis; format: functional, organism-based; procedure, shortened: as §3
[14] = target: T1, Amyloid-beta precursor protein; experiment: Inhibition of amyloid beta 1 to 42 aggregation in human SH-SY5Y cells incubated for 48 hrs by fluorescence microscopy; format: cell-based
Procedure, shortened: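 SH-SY5Y seeded at 2000 cells/well with Aβ1-42 monomer (0.25 μM) alone or plus compound (0.05 or 0.5 μM), 48 h at 37 °C, 5% CO2. Controls got compound after the 2 days. Read as average pixel intensity of four random fields by fluorescence microscopy. Three independent experiments.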

[15] = target: T1, Amyloid-beta precursor protein; experiment: Binding affinity to amyloid beta 1 to 42 (unknown origin) in PBS buffer at pH 7.4 assessed as increase in red shift in maximum absorption at 0.2 uM by fluorescence based assay; procedure, shortened: as §1

Amyloid-beta precursor protein (Mus musculus), sequence (P12023 whole entry): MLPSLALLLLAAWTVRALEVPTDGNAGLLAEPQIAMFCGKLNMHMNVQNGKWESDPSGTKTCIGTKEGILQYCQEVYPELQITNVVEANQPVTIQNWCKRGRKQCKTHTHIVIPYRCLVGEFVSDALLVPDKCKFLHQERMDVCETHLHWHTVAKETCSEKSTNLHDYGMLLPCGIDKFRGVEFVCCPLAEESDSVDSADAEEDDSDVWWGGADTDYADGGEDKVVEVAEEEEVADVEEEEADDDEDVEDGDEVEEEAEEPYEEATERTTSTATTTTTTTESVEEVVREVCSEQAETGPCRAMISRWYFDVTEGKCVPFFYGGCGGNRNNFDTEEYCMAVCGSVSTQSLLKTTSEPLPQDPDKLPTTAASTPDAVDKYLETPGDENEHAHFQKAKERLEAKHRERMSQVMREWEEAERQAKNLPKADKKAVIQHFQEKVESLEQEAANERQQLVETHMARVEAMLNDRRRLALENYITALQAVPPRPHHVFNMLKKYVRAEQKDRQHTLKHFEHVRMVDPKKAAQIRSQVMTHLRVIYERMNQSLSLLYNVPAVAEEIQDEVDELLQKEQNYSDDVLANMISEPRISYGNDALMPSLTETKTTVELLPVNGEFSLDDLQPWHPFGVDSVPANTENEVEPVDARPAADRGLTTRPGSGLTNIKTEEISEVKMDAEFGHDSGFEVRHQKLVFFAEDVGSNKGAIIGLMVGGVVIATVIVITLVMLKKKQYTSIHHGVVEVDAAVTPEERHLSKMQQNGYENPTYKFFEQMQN
T1 sequence (P05067 whole entry): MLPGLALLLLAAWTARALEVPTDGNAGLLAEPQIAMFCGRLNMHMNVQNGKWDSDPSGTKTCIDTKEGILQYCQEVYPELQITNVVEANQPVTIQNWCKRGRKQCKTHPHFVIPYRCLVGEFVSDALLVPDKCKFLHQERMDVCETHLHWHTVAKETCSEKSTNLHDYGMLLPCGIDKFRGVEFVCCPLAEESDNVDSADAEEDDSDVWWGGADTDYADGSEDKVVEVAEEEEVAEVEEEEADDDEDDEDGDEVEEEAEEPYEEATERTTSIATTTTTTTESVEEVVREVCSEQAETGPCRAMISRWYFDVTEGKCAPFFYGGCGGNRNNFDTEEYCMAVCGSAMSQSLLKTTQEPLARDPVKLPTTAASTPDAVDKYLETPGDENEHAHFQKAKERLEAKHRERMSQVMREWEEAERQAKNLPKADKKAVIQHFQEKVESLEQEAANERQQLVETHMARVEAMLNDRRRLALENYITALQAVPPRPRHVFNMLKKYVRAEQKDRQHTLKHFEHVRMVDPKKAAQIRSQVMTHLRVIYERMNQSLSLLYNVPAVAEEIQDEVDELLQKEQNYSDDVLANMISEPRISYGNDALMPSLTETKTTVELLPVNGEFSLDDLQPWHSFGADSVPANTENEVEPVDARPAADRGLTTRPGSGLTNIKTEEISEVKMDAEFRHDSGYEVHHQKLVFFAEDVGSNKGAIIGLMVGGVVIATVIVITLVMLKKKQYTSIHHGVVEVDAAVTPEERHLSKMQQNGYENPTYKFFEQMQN

SMILES | Stability [1] | Kd [2] [nM] | remaining at 50 µM [3] [%] | fold change (FC) [4] | Activity (SH-SY5Y) | Activity [5] | Activity [6] | Activity [7] | Activity [8] | Activity [9] | Activity (Mus musculus [10]) | Activity [11] | Activity [12] | Activity (Mus musculus [13]) | inhibition [14] | fold change (FC) [15]
CCOC(=O)CN(CC(=O)OCC)C(=O)CN1C(=O)/C(=C\c2ccc3c(c2)Sc2ccccc2N3C)SC1=S | Stable | 46.3 | > 96 | 38.3 | Non-Toxic | – | – | – | – | – | – | – | – | – | – | –
CN1c2ccccc2Sc2cc(/C=C3/SC(=S)N(CC(=O)OCC(O)CO)C3=O)ccc21 (stereo not drawn) | Stable | 34.9 | > 96 | 9.5 | Non-Toxic | Active | Active | Active | – | – | – | – | – | – | – | –
CN1c2ccccc2Sc2cc(/C=C3/SC(=S)N(CC(=O)OCC4COC(C)(C)O4)C3=O)ccc21 (stereo not drawn) | Stable | 24.5 | > 96 | 22 | Non-Toxic | – | – | – | inactive | inactive | Active | Active | Active | inactive | Dose-dependent effect | –
CN1c2ccccc2Sc2cc(/C=C3/SC(=S)N(CC(=O)N(CC(=O)O)CC(=O)O)C3=O)ccc21 | Stable | 76.5 | > 96 | – | Non-Toxic | Active | Active | Active | – | – | – | – | – | – | – | 2.4
